Results from ChEMBL document CHEMBL4184225, “Discovery of selective 2,4-diaminoquinazoline toll-like receptor 7 (TLR 7) agonists” (Bioorg Med Chem Lett, 2018).

Tests used:
[1] = AUClast in C57BL/6 mouse liver at 1 mg/kg, po administered as single dose; assay type: ADME, organism-based; design: dose 1 mg/kg, time 0 - last, route oral
In short: (§1)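 Healthy C57BL/6 mice given a single oral dose (1 or 5 mg/kg). Plasma and liver drug levels measured over time to give Tmax, Cmax and AUC0-last. Three mice per time point, reported as geometric mean.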

[2] = Tmax in C57BL/6 mouse at 1 mg/kg, po administered as single dose; assay type: ADME, organism-based; details: in vivo; in short: as §1
[3] = tested on: Mus musculus; assay: Induction of IFN-alpha production in C57BL/6 mouse liver assessed as time for peak induction of IFN-alpha at 1 mg/kg, po administered as single dose by ELISA; assay type: functional
In short: (§2)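 Healthy C57BL/6 mice given a single oral dose (1 or 5 mg/kg). Mouse IFN-α measured by ELISA in plasma and liver homogenates over time. Peak level (Fmax) and time of peak recorded. Three mice per time point, reported as geometric mean.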

[4] = Cmax in C57BL/6 mouse liver at 1 mg/kg, po administered as single dose; assay type: ADME, organism-based; design: dose 1 mg/kg, route oral; in short: as §1
[5] = tested on: Mus musculus; assay: Induction of IFN-alpha production in C57BL/6 mouse plasma assessed as peak IFN-alpha level at 1 mg/kg, po administered as single dose by ELISA; assay type: functional; in short: as §2
[6] = Cmax in C57BL/6 mouse plasma at 1 mg/kg, po administered as single dose; assay type: ADME, organism-based; design: dose 1 mg/kg, route oral; in short: as §1
[7] = tested on: Mus musculus; assay: Induction of IFN-alpha production in C57BL/6 mouse plasma assessed as time for peak induction of IFN-alpha at 1 mg/kg, po administered as single dose by ELISA; assay type: functional; in short: as §2
[8] = AUClast in C57BL/6 mouse plasma at 1 mg/kg, po administered as single dose; assay type: ADME, organism-based; design: dose 1 mg/kg, time 0 - last, route oral; in short: as §1
[9] = tested on: Mus musculus; assay: Induction of IFN-alpha production in C57BL/6 mouse liver assessed as peak IFN-alpha level at 1 mg/kg, po administered as single dose by ELISA; assay type: functional; in short: as §2
[10] = tested on: Rattus norvegicus; assay: Plasma clearance in Sprague-Dawley rat at 2.5 mg/kg, iv relative hepatic blood flow; assay type: ADME, organism-based; details: in vivo
[11] = Cmax in C57BL/6 mouse liver at 5 mg/kg, po administered as single dose; assay type: ADME, organism-based; design: dose 5 mg/kg, route oral; details: in vivo; in short: as §1
[12] = tested on: Mus musculus; assay: Induction of IFN-alpha production in C57BL/6 mouse liver assessed as peak IFN-alpha level at 5 mg/kg, po administered as single dose by ELISA; assay type: functional; in short: as §2
[13] = tested on: Mus musculus; assay: Induction of IFN-alpha production in C57BL/6 mouse plasma assessed as peak IFN-alpha level at 5 mg/kg, po administered as single dose by ELISA; assay type: functional; in short: as §2
[14] = AUClast in C57BL/6 mouse plasma at 5 mg/kg, po administered as single dose; assay type: ADME, organism-based; design: dose 5 mg/kg, route oral, time 0 - last; in short: as §1
[15] = Ratio of drug level in liver to plasma in C57BL/6 mouse at 1 mg/kg, po administered as single dose; assay type: ADME, organism-based; details: liver and plasma, 5 mg/kg, in the assay text read “5 mg/kg” for “1 mg/kg”
In short: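 Single oral dose to healthy C57BL/6 mice. Liver and plasma drug exposure measured, three mice per time point as geometric mean, and expressed as liver-to-plasma ratio.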

[16] = AUClast in C57BL/6 mouse liver at 5 mg/kg, po administered as single dose; assay type: ADME, organism-based; details: in vivo; in short: as §1
[17] = Tmax in C57BL/6 mouse at 5 mg/kg, po administered as single dose; assay type: ADME, organism-based; details: in vivo; in short: as §1
[18] = tested on: Mus musculus; assay: Induction of IFN-alpha production in C57BL/6 mouse plasma assessed as time for peak induction of IFN-alpha at 5 mg/kg, po administered as single dose by ELISA; assay type: functional; in short: as §2
[19] = tested on: Mus musculus; assay: Induction of IFN-alpha production in C57BL/6 mouse liver assessed as time for peak induction of IFN-alpha at 5 mg/kg, po administered as single dose by ELISA; assay type: functional; in short: as §2
[20] = Cmax in C57BL/6 mouse plasma at 5 mg/kg, po administered as single dose; assay type: ADME, organism-based; design: dose 5 mg/kg, route oral; in short: as §1

In the case of `CCCCNc1nc(N)nc2ccccc12`, the AUC(0-t) [1] is reported as 133 ng·h/mL, the Tmax [2] is reported as 30 min and the Time [3] is reported as 1 h. It also gave a Cmax [4] of 207 ng/mL, an Fmax [5] of 315 pg/mL and a Cmax [6] of 3 ng/mL. It also gave a Time [7] of 1 h, an AUC(0-t) [8] of 3 ng·h/mL and an Fmax [9] of 200 pg/mg.

With `CCCCNc1nc(N)nc2cccc(C(=O)N(C)Cc3ccccc3)c12` the CL [10] was 79%.

Compound `CCCCNc1nc(N)nc2cccc(C(=O)N[C@@H](C)c3ccccc3)c12` has a Cmax [11] of 3230 ng/g, an Fmax [12] of 325 pg/mg and an Fmax [13] of 2800 pg/mL. The AUC(0-t) [14] was 365 ng·h/mL, the Kp [15] was 23 and the AUClast [16] was 6619 ng·h/g. The Tmax [17] was 60 min, the Time [18] was 4 h and the Time [19] was 4 h. The Cmax [20] was 142 ng/mL.
